Tests used:
healthy males [1] = assay: Adverse events, single-dose administration study; assay type: in vivo, human; conditions: single 12-h iv infusion, n = 6, number of subjects (%)
Outline: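 Randomized, double-blind, dose-escalation study in healthy Japanese men: 8 per group, 1:3 placebo (D-mannitol) versus test compound at 3, 9 or 15 ng/kg/min. Single continuous IV infusion over 12 h (±30 min), hospitalized from the day before to the day after. Each escalation followed safety review of the next-day results. AEs were monitored throughout, plus vital signs, labs, physical exams and 12-lead ECG at set times. Monitor ECG ran to 24 h post-dose.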

healthy males [2] = assay: Adverse events, multiple-dose administration study; assay type: in vivo, human
[3] = Pharmacokinetics, plasma AM, single-dose administration study; assay type: in vivo, human; conditions: for AUC(0-t) / Cmax / Tmax / half-life: male, human, plasma, iv
[4] = Pharmacokinetics, plasma AM, multiple-dose administration study; assay type: in vivo, human; conditions: for half-life: T1/2 (terminal plasma elimination half-life), Phoenix WinNonlin; for half-life / Tmax: multiple administration, 8-h iv infusion 15 ng/kg/min per day for 7 days, mean ± SD; for Tmax: Tmax (time to maximum measured plasma concentration)
healthy males [5] = assay: Clinical laboratory tests; assay type: in vivo, human; conditions: all AM doses, single- and multiple-dose studies
[6] = test system: normotensive and hypertensive patients; conditions: 30 ng/kg/min, after 90 min of intravenous infusion; cited from earlier work
[7] = male, human, plasma, iv, 15 ng/kg/min, Day 1
[8] = male, human, plasma, iv, 15 ng/kg/min, Day 7

Compound: CC[C@H](C)[C@H](NC(=O)[C@H](CCC(N)=O)NC(=O)[C@H](Cc1c[nH]cn1)NC(=O)[C@H](C)NC(=O)[C@H](CC(C)C)NC(=O)[C@H](CCCCN)NC(=O)[C@H](CCC(N)=O)NC(=O)[C@@H](NC(=O)[C@@H](NC(=O)[C@@H]1CSSC[C@H](NC(=O)CNC(=O)[C@H](Cc2ccccc2)NC(=O)[C@H](CO)NC(=O)[C@H](CCCNC(=N)N)NC(=O)[C@H](CC(C)C)NC(=O)CNC(=O)[C@H](CCC(N)=O)NC(=O)[C@H](Cc2ccccc2)NC(=O)[C@H](CC(N)=O)NC(=O)[C@H](CC(N)=O)NC(=O)[C@H](CCSC)NC(=O)[C@H](CO)NC(=O)[C@H](CCC(N)=O)NC(=O)[C@H](CCCNC(=N)N)NC(=O)[C@@H](N)Cc2ccc(O)cc2)C(=O)N[C@@H](CCCNC(=N)N)C(=O)N[C@@H](Cc2ccccc2)C(=O)NCC(=O)N[C@@H]([C@@H](C)O)C(=O)N1)[C@@H](C)O)C(C)C)C(=O)N[C@@H](Cc1ccc(O)cc1)C(=O)N[C@@H](CCC(N)=O)C(=O)N[C@@H](Cc1ccccc1)C(=O)N[C@H](C(=O)N[C@@H](CC(=O)O)C(=O)N[C@@H](CCCCN)C(=O)N[C@@H](CC(=O)O)C(=O)N[C@@H](CCCCN)C(=O)N[C@@H](CC(=O)O)C(=O)N[C@@H](CC(N)=O)C(=O)N[C@H](C(=O)N[C@@H](C)C(=O)N1CCC[C@H]1C(=O)N[C@@H](CCCNC(=N)N)C(=O)N[C@@H](CO)C(=O)N[C@@H](CCCCN)C(=O)N[C@H](C(=O)N[C@@H](CO)C(=O)N1CCC[C@H]1C(=O)N[C@@H](CCC(N)=O)C(=O)NCC(=O)N[C@@H](Cc1ccc(O)cc1)C(N)=O)[C@@H](C)CC)C(C)C)[C@@H](C)O [Adrenomedullin]
- Any adverse event (healthy males [1]; high dose 15 ng/kg/min): 2(33.3%)
- Deaths (healthy males [1]; high dose 15 ng/kg/min): 0
- Diarrhea (gastrointestinal disorders) (healthy males [1]; high dose 15 ng/kg/min): 0
- Headache (nervous system disorders) (healthy males [1]; high dose 15 ng/kg/min): 1(16.7%)
- Palpitations (cardiac disorders) (healthy males [1]; high dose 15 ng/kg/min): 0
- Serious adverse events (healthy males [1]; high dose 15 ng/kg/min): 0
- Severe adverse events (healthy males [1]; high dose 15 ng/kg/min): 0
- Treatment-related adverse events (healthy males [1]; high dose 15 ng/kg/min): 2(33.3%)
- Wenckebach type atrioventricular block (cardiac disorders) (healthy males [1]; high dose 15 ng/kg/min): 1(16.7%)
- Any adverse event (healthy males [1]; low dose 3 ng/kg/min): 0
- Deaths (healthy males [1]; low dose 3 ng/kg/min): 0
- Diarrhea (gastrointestinal disorders) (healthy males [1]; low dose 3 ng/kg/min): 0
- Headache (nervous system disorders) (healthy males [1]; low dose 3 ng/kg/min): 0
- Palpitations (cardiac disorders) (healthy males [1]; low dose 3 ng/kg/min): 0
- Serious adverse events (healthy males [1]; low dose 3 ng/kg/min): 0
- Severe adverse events (healthy males [1]; low dose 3 ng/kg/min): 0
- Treatment-related adverse events (healthy males [1]; low dose 3 ng/kg/min): 0
- Wenckebach type atrioventricular block (cardiac disorders) (healthy males [1]; low dose 3 ng/kg/min): 0
- Any adverse event (healthy males [1]; medium dose 9 ng/kg/min): 3(50.0%)
- Deaths (healthy males [1]; medium dose 9 ng/kg/min): 0
- Diarrhea (gastrointestinal disorders) (healthy males [1]; medium dose 9 ng/kg/min): 0
- Headache (nervous system disorders) (healthy males [1]; medium dose 9 ng/kg/min): 1(16.7%)
- Palpitations (cardiac disorders) (healthy males [1]; medium dose 9 ng/kg/min): 0
- Serious adverse events (healthy males [1]; medium dose 9 ng/kg/min): 0
- Severe adverse events (healthy males [1]; medium dose 9 ng/kg/min): 0
- Treatment-related adverse events (healthy males [1]; medium dose 9 ng/kg/min): 3(50.0%)
- Wenckebach type atrioventricular block (cardiac disorders) (healthy males [1]; medium dose 9 ng/kg/min): 2(33.3%)
- ECG abnormalities, including monitor ECG (healthy males [2]; 15 ng/kg/min 8 h per day for 7 days): not reported
- Withdrawal from the study due to headache (healthy males [2]; AM 15 ng/kg/min group, n = 6): one withdrawal
- Increase of Cmax compared to the basal concentration of AM ([3]; high-dose AM group (15 ng/kg/min), single 12-h iv infusion): sevenfold
- AUC(0-t) ([3]; 3 ng/kg/min): 0.163 ± 0.0212 ng·h/mL
- Cmax ([3]; 3 ng/kg/min): 0.01 ± 0.0011 ng/mL
- Tmax ([3]; 3 ng/kg/min): 9.3 ± 4.7 h
- half-life ([3]; 3 ng/kg/min): 1.04 ± 0.92 h
- AUC(0-t) ([3]; 9 ng/kg/min): 0.295 ± 0.0521 ng·h/mL
- Cmax ([3]; 9 ng/kg/min): 0.0255 ± 0.0037 ng/mL
- Tmax ([3]; 9 ng/kg/min): 10.7 ± 1.6 h
- half-life ([3]; 9 ng/kg/min): 0.3 ± 0.2 h
- AUC(0-t) ([3]; 15 ng/kg/min): 0.532 ± 0.0915 ng·h/mL
- Cmax ([3]; 15 ng/kg/min): 0.0504 ± 0.0093 ng/mL
- Tmax ([3]; 15 ng/kg/min): 10 ± 2.2 h
- half-life ([3]; 15 ng/kg/min): 0.23 ± 0.15 h
- Accumulation of plasma AM ([4]; after the end of the 7-day AM administration, 15 ng/kg/min 8 h per day): accumulation was not observed
- Cmax ([4]; male, human, plasma, iv, 15 ng/kg/min): 0.0479 ± 0.0109 ng/mL
- half-life [4, 7]: 0.45 ± 0.66 h
- half-life [4, 8]: 0.17 ± 0.07 h
- Tmax [4, 7]: 7.2 ± 1.1 h
- Tmax [4, 8]: 6.8 ± 1.1 h
- Changes in clinical laboratory test values (healthy males [5]): no changes due to the direct effect of AM
- Effect on BP [6]: clear decrease in BP
